This sample holds only a part of the variants without activity.

First the molecules themselves.
B1: tRNA (parent)
chain: GUUCCGUUGGCGUAAUGGUAACGCGUCUCCCUCCUAAGGAGAAGACUGCGGGUUCGAGUCCCGUACGGAACG

In this data set the parent is B1. The experiment in a line: yeast fitness relative to wild type (ratio to wild type); higher = fitter; tRNA-Arg(CCU), competitive growth, 37 C, YPD. The procedure, abridged: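 Gene amplicons from the start population and from each of six end populations were read by 100-nucleotide paired-end sequencing. Those end populations came from pooled Saccharomyces cerevisiae strains carrying tRNA-Arg(CCU) gene variants at the native locus, competed in YPD at 37°C for 24 hours. Fitness relative to wild type was worked out from changes in genotype frequencies. Genotypes needed ≥ 100 starting reads, and estimates < 0.5 were set to 0.5.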
For C22G U32C A43G G52A C61G, the yeast fitness is at most 0.5.
The value for G50A G51C A65C was at most 0.5; that for C11U G12C was 0.75.
Turning to C4A A40U, the yeast fitness turned out to be 0.94.
The figure for A14G A42C G50A A70C is 0.593; for C11G U32G U54A U59A G67A it is at most 0.5.
Regarding A21C A36U A37G A42C U64A, the yeast fitness was at most 0.5.
The figure for U32C A37U C49G A70U is 0.664; for U26G C33G G50C it is at most 0.5; for U16A C31G A65U A70G it is at most 0.5.
The value for C4A A42U A57U G58C was at most 0.5; that for U13A C27G G52A U53C G63C was at most 0.5.
The figure for U8A G44A G67C is at most 0.5.
For U26C A43C, the yeast fitness is 0.952.
C5G A15G U16A A20G U28A C30A C33A A36U U47C A69C: the yeast fitness was at most 0.5.
The value for G18C G44A was 0.604; that for U28C G50U A65C was at most 0.5.
The figure for G18A A70G is 0.646; for A37C C46U A69U it is 0.7.
For A15C G51C C61U, the yeast fitness was at most 0.5.
The figure for C5U U13G C33A A37C is 0.555; for C5G C34G A69U it is at most 0.5.
Consider U3A A36G G68A A70C, for which the yeast fitness turned out to be 0.566.
For the variant G10U C31U, the yeast fitness worked out at 0.78.
For the variant G9A A14G C29G, the yeast fitness is at most 0.5.
Take C11U G23A U35C: the yeast fitness came to 0.573.
The figure for C4U U8G A20G U47G A57G is at most 0.5; for C24A U26G A43C A70G it is at most 0.5; for U2A C11U G18C C31U A42G C62U it is at most 0.5.
As for C5G C30G G56C C61U A65C, the yeast fitness worked out at 0.616.
The value for A20U C22G A45C U59C was 0.651; that for C29G U32C A40U C61U C66U was at most 0.5.
For the variant U53C A69C, the yeast fitness worked out at 0.881.
The figure for A40U G58U is 0.768.
As for G12C C24U U64G, the yeast fitness is at most 0.5.
The figure for A14C U28A C61G A69G is at most 0.5.
The figure for G23A C31A A69C is at most 0.5.
The figure for C27A C29U G48A G68C is at most 0.5; for C5U A15G U16C C66U it is at most 0.5.
On to U26A U32C U53A, for which the yeast fitness is at most 0.5.
For G50C A69C, the yeast fitness was 0.67.
A40U C55U C61G: the yeast fitness came to 0.507.
For A15G C29A G58C, the yeast fitness worked out at 0.503.
C11U C55A C66A: the yeast fitness was at most 0.5.
As for A20G A40C, the yeast fitness worked out at 0.803.
The value for C4U A21G C46A C62U was 0.691.
Regarding C5A G9A G10A A20G, the yeast fitness is at most 0.5.
The figure for C4A U8C G18C C33U is at most 0.5; for C4U A14U G50C G51C G56A it is at most 0.5.
For the variant G6C G38A, the yeast fitness is 0.84.
In the case of U3A G48A A57U, the yeast fitness came out at 0.591.
The figure for C11G G18C A21G A40U A70U is 0.509.
As for G9C C46G, the yeast fitness is 0.735.
For the variant U2C C30G C49A, the yeast fitness is at most 0.5.
The value for C11G A14G A15U G23C U53A C62U was at most 0.5; that for C5U G18A A42C was 0.674; that for C4G G23C was 0.587.
As for U13A A21C U35C G39A A42C A43G C46U, the yeast fitness was 0.63.
The value for A14C A69C was 0.654; that for G63A C66A was 0.72; that for U8A C29U C34U G58C was at most 0.5.
The value for G23U C49G A70U was at most 0.5; that for C34A C55G U64C A65C was at most 0.5; that for U35C A70C was 0.927.
As to A36G A42G C49G, the yeast fitness is at most 0.5.
The value for C62U C66U was 1.06; that for A40C C49U A69C was 0.592; that for C5G G10C A69C was 0.556.
For the variant U35C A45C C49G G56A A57U G63A, the yeast fitness is at most 0.5.
With C11G G41C, the yeast fitness worked out at 0.662.
The value for C4A C27G C31G was at most 0.5.
Regarding C24A G48A U53G G63C, the yeast fitness is at most 0.5.
For C33G U53C, the yeast fitness was at most 0.5.
The figure for A15G A57G is 0.899; for C4U A21G C49U it is 1.01.
The value for A21G U47C C49U was 0.773; that for U2C U13C G41A C60G C61G C62U was 0.596; that for U8A A14G C49G was 0.538.
The value for U8G C30U A45G C60A C66U was at most 0.5; that for U8A G12A A21G was at most 0.5.
Regarding C4G C24G G58C, the yeast fitness is at most 0.5.
On to A15C A21G C22U C49U U53C, for which the yeast fitness is at most 0.5.
The figure for U13A A21G is 1.04.
The value for A14G U64C was 0.924.
In the case of G39A U54C, the yeast fitness came out at 0.945.
Consider G6A G51A C62U, for which the yeast fitness amounted to 0.643.
With C30U C46U G52C, the yeast fitness is at most 0.5.
The value for G38C G39C C46U A69U was at most 0.5.
The value for G18C C24A A36U was at most 0.5; that for U26C C33G A45G was at most 0.5; that for G25C G41C C46U was 0.579.
In the case of C4A A43C G51A G56C, the yeast fitness came to 0.516.
The value for U7A U26G U32G A42U A45G A69U was at most 0.5; that for A20C C30G was 0.612.
The figure for C11U G18A A36U G48C C49U is 0.558; for G25C C46U G50C it is at most 0.5.
As for C24G A37C C49U, the yeast fitness is at most 0.5.
Turning to G18A A20G, the yeast fitness was determined as 0.613.
The value for U2C U47A C55G was at most 0.5.
As for G17A C30G G67C, the yeast fitness is at most 0.5.
For the variant C22G G23C C27A U28C C60A, the yeast fitness was at most 0.5.
The figure for A21G C22A G50C is at most 0.5.
For G56A U59C A65C, the yeast fitness turned out to be 0.738.
A20U U47C: the yeast fitness came out at 0.935.
The figure for U8A G12A A14C C31A G41C C49A G56A is 0.563; for C4G U26A C27U A43G C55U C66U it is at most 0.5.
As to G25A C29G G48A A69U, the yeast fitness is at most 0.5.
The figure for G23U G63C is 0.623; for C5G G9C U35G C66U it is at most 0.5.
Turning to A45G A70C, the yeast fitness was determined as 0.989.
Consider G17A A37C, for which the yeast fitness worked out at 0.681.
The value for G6A C61A C62U A65U A69C was at most 0.5; that for U32C G38C A69U was 0.531; that for G12C C27G U35A G52A A57G A69U A70U was at most 0.5.
The figure for G6A A20C A36C U47A G48C U54G A65C is at most 0.5; for A15U C33G A43C G44U it is at most 0.5.
For U2A G9A U13A C24A A42G C55U A70C, the yeast fitness is at most 0.5.
As to U26A G52A, the yeast fitness came to 0.666.
The value for C24U C30A C60U was at most 0.5; that for C5A C22U C49A C62U was at most 0.5.
The figure for U2C G25A A37G A70C is at most 0.5.
In the case of U8G C34G C55G C62A G68A, the yeast fitness is at most 0.5.
The value for C4G G56A C66G was at most 0.5; that for C4G G18A C66U was 0.524.
C4A U16C C34U C61A: the yeast fitness was at most 0.5.
The value for A14U A21C C22U C33G A45G C46G G52C was at most 0.5; that for U8C A43C C66G was at most 0.5; that for U16G G39C G56C was at most 0.5.
On to U7C A14G A43U C49G, for which the yeast fitness is at most 0.5.
With C46A C61U A69G, the yeast fitness is at most 0.5.
As to U2G C11G C49A C60U G68C, the yeast fitness was at most 0.5.
The figure for C4G G38A is 0.692; for A20U A43G G51A A69C it is at most 0.5.
The value for C11G U47A G48A was 0.58.
The figure for U3A C11G G12A C22U G39A is at most 0.5; for C24U C49G G63A A69C it is at most 0.5; for G25U U64G it is 0.788.
C11U A45U: the yeast fitness was 0.951.
Regarding U32A A42C C61G C66G, the yeast fitness is 0.554.
The value for C49A A65U G67A was 0.529; that for C22A C31A U53C A57C C60U was at most 0.5; that for G9C G10C U47A G68C was at most 0.5.
Turning to U3G A15G C34A A70G, the yeast fitness came to 0.555.
For the variant G41A C55A, the yeast fitness was 0.661.
The figure for U13A C30U C55G G58C G67U is at most 0.5; for U7A A42C it is 0.775.
The value for G44A C46U A69C was 0.996; that for C5U C24U A40C was 0.634.
The figure for G12C U59C C60A is at most 0.5; for U2A U7A A15U it is at most 0.5.
Turning to G10A C29G C33U G50A, the yeast fitness came to 0.535.
The value for C30U G38C C62G was at most 0.5; that for C61A G68A was 0.716.
The value for G6A C24U C29G C49A was 0.575; that for C27U A37U A69C was 0.608.
The figure for A15U C31U C33U G67A is 0.642; for G23A C55U A57C G58A it is at most 0.5.
For G56C A65G A70U, the yeast fitness amounted to 0.587.
Consider U28G U64A, for which the yeast fitness stood at 0.65.
Consider C4G U16C C29G A36U A70G, for which the yeast fitness is at most 0.5.
The value for A15G U26G C30U G51U G52A was at most 0.5; that for G23A A43U A65U was at most 0.5.
Consider C11A U13A C31G C55U, for which the yeast fitness was at most 0.5.
Regarding C22U G48A A69C, the yeast fitness is 0.741.
The value for U26G C49A was 0.703; that for U28A C34U A37U A45U A57G C61U was at most 0.5; that for U8C C24A U35G G52A U64A was at most 0.5.

The values above are taken from the RNAGym collection of RNA variant scans (doi:10.1126/science.aae0568).
